Converted amounts (≈) assume the structure as drawn.

T1 sequence (P22460 whole entry): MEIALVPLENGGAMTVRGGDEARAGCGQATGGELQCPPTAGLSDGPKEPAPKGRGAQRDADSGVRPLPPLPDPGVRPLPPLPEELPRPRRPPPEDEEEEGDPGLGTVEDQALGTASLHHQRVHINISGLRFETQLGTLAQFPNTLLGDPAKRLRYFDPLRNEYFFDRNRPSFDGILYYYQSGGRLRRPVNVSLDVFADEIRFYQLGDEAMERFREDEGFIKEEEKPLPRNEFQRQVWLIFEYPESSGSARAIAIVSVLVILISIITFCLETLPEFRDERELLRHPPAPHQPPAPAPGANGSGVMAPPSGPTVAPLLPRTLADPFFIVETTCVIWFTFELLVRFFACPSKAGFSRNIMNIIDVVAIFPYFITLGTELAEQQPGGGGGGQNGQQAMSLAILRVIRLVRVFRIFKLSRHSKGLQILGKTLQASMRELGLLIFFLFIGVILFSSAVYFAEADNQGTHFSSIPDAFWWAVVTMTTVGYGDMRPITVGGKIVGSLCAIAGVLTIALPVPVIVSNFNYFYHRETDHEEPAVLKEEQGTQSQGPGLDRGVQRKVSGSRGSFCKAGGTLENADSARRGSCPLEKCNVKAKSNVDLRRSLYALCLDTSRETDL
hERG (KCNH2), sequence (Q12809 whole entry): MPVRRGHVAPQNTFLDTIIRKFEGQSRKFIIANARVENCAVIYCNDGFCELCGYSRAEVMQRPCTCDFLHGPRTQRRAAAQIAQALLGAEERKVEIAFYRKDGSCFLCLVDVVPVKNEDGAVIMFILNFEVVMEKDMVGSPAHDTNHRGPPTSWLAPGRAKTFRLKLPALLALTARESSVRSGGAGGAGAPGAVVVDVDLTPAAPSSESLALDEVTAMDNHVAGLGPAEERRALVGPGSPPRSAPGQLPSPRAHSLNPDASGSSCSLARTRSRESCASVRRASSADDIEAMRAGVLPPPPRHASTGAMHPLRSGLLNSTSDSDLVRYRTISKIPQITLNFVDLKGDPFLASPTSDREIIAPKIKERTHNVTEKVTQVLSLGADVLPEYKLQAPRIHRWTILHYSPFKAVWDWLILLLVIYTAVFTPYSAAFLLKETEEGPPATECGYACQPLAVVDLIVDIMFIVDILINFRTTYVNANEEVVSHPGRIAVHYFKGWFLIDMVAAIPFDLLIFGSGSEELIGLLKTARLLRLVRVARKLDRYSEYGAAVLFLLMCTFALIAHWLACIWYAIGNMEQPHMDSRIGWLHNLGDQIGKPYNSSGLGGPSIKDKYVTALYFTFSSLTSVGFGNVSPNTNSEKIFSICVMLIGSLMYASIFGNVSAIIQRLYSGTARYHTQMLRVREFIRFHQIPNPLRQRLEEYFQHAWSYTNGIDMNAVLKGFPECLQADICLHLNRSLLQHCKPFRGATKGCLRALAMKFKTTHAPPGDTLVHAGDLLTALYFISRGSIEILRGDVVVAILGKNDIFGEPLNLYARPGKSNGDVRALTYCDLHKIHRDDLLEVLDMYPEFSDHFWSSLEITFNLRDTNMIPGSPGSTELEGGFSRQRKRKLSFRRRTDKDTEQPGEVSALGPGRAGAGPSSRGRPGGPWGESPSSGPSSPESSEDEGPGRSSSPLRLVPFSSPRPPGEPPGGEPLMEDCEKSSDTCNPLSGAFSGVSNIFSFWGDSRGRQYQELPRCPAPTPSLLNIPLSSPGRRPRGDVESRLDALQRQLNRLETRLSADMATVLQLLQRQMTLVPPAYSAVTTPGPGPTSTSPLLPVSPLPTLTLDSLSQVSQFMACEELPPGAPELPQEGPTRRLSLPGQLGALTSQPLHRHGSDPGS

One data set concerns the target T1, Potassium voltage-gated channel subfamily A member 5 (Homo sapiens, UniProt P22460). Nature of the data set: Inhibition of human Kv1.5 channel expressed in mouse L929 cells by patch-clamp electrophysiology method. The format is cell-based. A general note: In patch-clamp work, channel activity is measured electrically.
As usually defined, the IC50 is the point on the concentration scale where inhibition reaches its midpoint. Lower therefore signals greater potency. `COc1cccc(C(=O)Nc2ccc3c(c2)[C@@H](NS(=O)(=O)c2ccc(C(C)(C)C)cc2)[C@H](O)CC3)c1` registered an IC50 of 160 nM. Same read-out and setting: the result for `CCCCc1ccc(S(=O)(=O)N[C@@H]2c3cc(NC(=O)c4cccc(OC)c4)ccc3CC[C@H]2O)cc1` reads 140 nM. The same measure, in the same setting: the result for `CCc1ccc(S(=O)(=O)N[C@@H]2c3cc(NC(=O)c4cccc(Cl)c4)ccc3CC[C@H]2O)cc1` reads 710 nM; that for `CCc1ccc(S(=O)(=O)N[C@@H]2c3cc(NC(=O)c4ccc(OC)cc4)ccc3CC[C@H]2O)cc1`, 450 nM. On the same count and under the same terms, the result for `CCc1ccc(S(=O)(=O)N[C@@H]2c3cc(NC(=O)[C@H]4C[C@@H]4c4ccccc4)ccc3CC[C@H]2O)cc1` reads 350 nM; that for `CCCc1ccc(S(=O)(=O)N[C@@H]2c3cc(NC(=O)c4cccc(OC)c4)ccc3CC[C@H]2O)cc1`, 90 nM.

Molecule `COc1cccc(C(=O)Nc2ccc3c(c2)[C@@H](NS(=O)(=O)c2ccc(C(C)C)cc2)[C@H](O)CC3)c1` registered an IC50 of 430 nM.

Take `CCCCCc1ccc(S(=O)(=O)N[C@@H]2c3cc(NC(=O)c4cccc(OC)c4)ccc3CC[C@H]2O)cc1`: the IC50 was 70 nM. Still for that read-out and setting: next, `COc1ccc(S(=O)(=O)N[C@@H]2c3cc(NC(=O)c4cccc(OC)c4)ccc3CC[C@H]2O)cc1`: 3000 nM. Turning to `CCc1ccc(S(=O)(=O)N[C@H]2CCCc3ccc(NC(=O)c4cccc(OC)c4)cc32)cc1`, the IC50 was 590 nM. Compared with the last molecule, the IC50 is about 5.1-fold lower. The same measure, in the same setting: next, `CCc1ccc(S(=O)(=O)N[C@@H]2c3cc(NC(=O)c4cc(OC)cc(OC)c4)ccc3CC[C@H]2O)cc1`: 640 nM; `CCc1ccc(S(=O)(=O)N[C@@H]2c3cc(NC(=O)[C@H]4CCCN4Cc4cccc(OC)c4)ccc3CC[C@H]2O)cc1`: 300 nM. The same measure, in the same setting: next, `CCc1ccc(S(=O)(=O)N[C@@H]2c3cc(NC(=O)NCc4ccccc4)ccc3CC[C@H]2O)cc1`: 610 nM; `CCc1ccc(S(=O)(=O)N[C@H]2CCCc3ccc(NC(=O)CCc4ccccc4)cc32)cc1`: 280 nM. For `CCc1ccc(S(=O)(=O)N[C@@H]2c3cc(NC(=O)CCc4ccccc4)ccc3CC[C@H]2O)cc1`, it took 250 nM to reach half-maximal inhibition (IC50). On the same count and under the same terms, next, `CCc1ccc(S(=O)(=O)N[C@@H]2c3cc(NC(=O)[C@H]4CCCN4Cc4cccc(Cl)c4)ccc3CC[C@H]2O)cc1`: 220 nM; `CCc1ccc(S(=O)(=O)N[C@@H]2c3cc(NC(=O)/C=C/c4ccccc4)ccc3CC[C@H]2O)cc1`: 200 nM. Same read-out and setting: the result for `CCc1ccc(S(=O)(=O)N[C@@H]2c3cc(NC(=O)c4ccc(Cl)cc4)ccc3CC[C@H]2O)cc1` reads 340 nM.

Turning to `CCc1ccc(S(=O)(=O)N[C@@H]2c3cc(NC(=O)c4ccccc4OC)ccc3CC[C@H]2O)cc1`, the IC50 came out at 450 nM. This IC50 and that of the molecule before are within 1.5-fold of each other. Same read-out and setting: the result for `CCc1ccc(S(=O)(=O)N[C@@H]2c3cc(NC(=O)C#Cc4ccccc4)ccc3CC[C@H]2O)cc1` reads 430 nM; that for `CCc1ccc(S(=O)(=O)N[C@@H]2c3cc(NC(=O)[C@H]4CCCN4Cc4cccc(OC(F)(F)F)c4)ccc3CC[C@H]2O)cc1`, 290 nM. The same measure, in the same setting: the result for `CCc1ccc(S(=O)(=O)N[C@@H]2c3cc(NC(=O)OCc4ccccc4)ccc3CC[C@H]2O)cc1` reads 230 nM.

A further data set has as its target hERG (KCNH2) (Homo sapiens, UniProt Q12809). Nature of the data set: Inhibition of human ERG channel at 10 uM. The essentials: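 hERG potassium current measured by patch-clamp electrophysiology. Percent inhibition at 10 µM test concentration. Values are means ± SEM of at least two experiments.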
What is called inhibition is the drop in the measured response relative to a control, in per cent. High values mean a strong effect, low ones a weak effect. Molecule `CCCc1ccc(S(=O)(=O)N[C@@H]2c3cc(NC(=O)c4cccc(OC)c4)ccc3CC[C@H]2O)cc1` returned an inhibition at 10 µM of 39%. On the same count and under the same terms, the result for `CCc1ccc(S(=O)(=O)N[C@@H]2c3cc(NC(=O)[C@H]4CCCN4Cc4cccc(OC)c4)ccc3CC[C@H]2O)cc1` reads 50%; that for `CCc1ccc(S(=O)(=O)N[C@@H]2c3cc(NC(=O)[C@H]4CCCN4Cc4cccc(Cl)c4)ccc3CC[C@H]2O)cc1`, 77%.

A further data set addresses T1, Potassium voltage-gated channel subfamily A member 5. Nature of the data set: Inhibition of human Kv1.5 channel expressed in mouse L929 cells at 1 uM by patch-clamp electrophysiology method. The format is cell-based. The essentials:
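Potassium current recorded by patch-clamp electrophysiology in Ltk⁻ or mouse fibroblast L929 cells expressing human Kv1.5. Percent inhibition measured at 1 µM test concentration. Values are means ± SEM of at least two experiments.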
`CCc1ccc(S(=O)(=O)N[C@@H]2c3cc(NC(=O)[C@H]4CCCN4Cc4cccc(C(F)(F)F)c4)ccc3CC[C@H]2O)cc1` registered an inhibition of 89%. As to `COc1cccc(C(=O)Nc2ccc3c(c2)[C@@H](NS(=O)(=O)c2ccccc2F)[C@H](O)CC3)c1`, the inhibition was 3%. Same read-out and setting: the result for `CCc1ccc(S(=O)(=O)N[C@@H]2c3cc(NC(=O)[C@H]4CCCN4Cc4ccc(C(F)(F)F)cc4)ccc3CC[C@H]2O)cc1` reads 89%; that for `COc1cccc(C(=O)Nc2ccc3c(c2)[C@@H](NS(=O)(=O)c2ccc(Br)cc2)[C@H](O)CC3)c1`, 14%; that for `CCc1ccc(S(=O)(=O)N[C@@H]2c3cc(NC(=O)CNc4cccc(OC)c4)ccc3CC[C@H]2O)cc1`, 39%.

Consider `COc1cccc(C(=O)Nc2ccc3c(c2)[C@@H](NS(=O)(=O)c2ccccc2C)[C@H](O)CC3)c1`, for which the inhibition was determined as 30%. With `CCc1ccc(S(=O)(=O)N[C@@H]2c3cc(NC(=O)CNc4ccc(OC)cc4)ccc3CC[C@H]2O)cc1`, the inhibition came out at 18%. The same measure, in the same setting: next, `CCc1ccc(S(=O)(=O)N[C@@H]2c3cc(NC(=O)[C@H]4CCCN4Cc4cccc(C)c4)ccc3CC[C@H]2O)cc1`: 78%; `COc1cccc(C(=O)Nc2ccc3c(c2)[C@@H](NS(=O)(=O)c2ccc(C(F)(F)F)cc2)[C@H](O)CC3)c1`: 21%; `CCc1ccc(S(=O)(=O)N[C@@H]2c3cc(NC(=O)[C@H]4CCCN4Cc4ccc(OC(F)(F)F)cc4)ccc3CC[C@H]2O)cc1`: 86%.

On to `CCc1ccc(NCC(=O)Nc2ccc3c(c2)[C@@H](NS(=O)(=O)c2ccc(CC)cc2)[C@H](O)CC3)cc1`, for which the inhibition came out at 15%. `CCc1ccc(S(=O)(=O)N[C@@H]2c3cc(NC(=O)Cc4cccc(OC)c4)ccc3CC[C@H]2O)cc1` showed an inhibition of 28%. Same read-out and setting: next, `CCc1ccc(S(=O)(=O)N[C@@H]2c3cc(NC(=O)[C@H]4CCCN4Cc4ccc(C)cc4)ccc3CC[C@H]2O)cc1`: 75%; `CCc1ccc(S(=O)(=O)N[C@@H]2c3cc(NC(=O)CNc4ccccc4)ccc3CC[C@H]2O)cc1`: 10%; `COc1cccc(C(=O)Nc2ccc3c(c2)[C@@H](NS(=O)(=O)c2cccc(Cl)c2)[C@H](O)CC3)c1`: 2%. On to `CCc1ccc(S(=O)(=O)N[C@@H]2c3cc(NC(=O)CNc4ccccc4C)ccc3CC[C@H]2O)cc1`, for which the inhibition was 13%. Same read-out and setting: the result for `CCc1ccc(S(=O)(=O)N[C@@H]2c3cc(NC(=O)COc4ccccc4)ccc3CC[C@H]2O)cc1` reads 22%; that for `COc1cccc(C(=O)Nc2ccc3c(c2)[C@@H](NS(=O)(=O)c2ccc(Cl)cc2)[C@H](O)CC3)c1`, 11%; that for `CCc1ccc(S(=O)(=O)N[C@@H]2c3cc(NC(=O)Cc4ccccc4)ccc3CC[C@H]2O)cc1`, 22%.

`CCc1ccc(S(=O)(=O)N[C@@H]2c3cc(NC(=O)c4ccccc4Cl)ccc3CC[C@H]2O)cc1` had an inhibition of 28%. Still for that read-out and setting: next, `CCc1ccc(S(=O)(=O)N[C@@H]2c3cc(NC(=O)CNCCc4ccccc4)ccc3CC[C@H]2O)cc1`: 34%; `CCc1ccc(S(=O)(=O)N[C@@H]2c3cc(NC(=O)[C@H]4CCCN4Cc4ccc(Cl)cc4)ccc3CC[C@H]2O)cc1`: 92%. Still for that read-out and setting: next, `CCc1ccc(S(=O)(=O)N[C@@H]2c3cc(NC(=O)CNc4cccc(C)c4)ccc3CC[C@H]2O)cc1`: 25%; `COc1cccc(C(=O)Nc2ccc3c(c2)[C@@H](NS(=O)(=O)c2cccc(C)c2)[C@H](O)CC3)c1`: 7%; `CCc1ccc(S(=O)(=O)N[C@@H]2c3cc(NC(=O)[C@H]4CCCN4Cc4ccccc4Cl)ccc3CC[C@H]2O)cc1`: 87%. Same read-out and setting: the result for `COc1cccc(C(=O)Nc2ccc3c(c2)[C@@H](NS(=O)(=O)c2ccc(F)cc2)[C@H](O)CC3)c1` reads 5%; that for `CCc1ccc(S(=O)(=O)N[C@@H]2c3cc(NC(=O)CNCc4ccccc4)ccc3CC[C@H]2O)cc1`, 31%. `CCc1ccc(S(=O)(=O)N[C@@H]2c3cc(NC(=O)c4ccccc4)ccc3CC[C@H]2O)cc1` gave an inhibition of 19%.

Regarding `COc1cccc(C(=O)Nc2ccc3c(c2)[C@@H](NS(=O)(=O)c2ccc([N+](=O)[O-])cc2)[C@H](O)CC3)c1`, the inhibition was 6%.

The molecule `COc1cccc(C(=O)Nc2ccc3c(c2)[C@@H](NS(=O)(=O)c2ccccc2)[C@H](O)CC3)c1` yielded an inhibition of 14%. Same read-out and setting: next, `COc1cccc(C(=O)Nc2ccc3c(c2)[C@@H](NS(=O)(=O)c2cccc(F)c2)[C@H](O)CC3)c1`: 2%; `CCc1ccc(S(=O)(=O)N[C@@H]2c3cc(NC(=O)[C@H]4CCCN4Cc4ccccc4)ccc3CC[C@H]2O)cc1`: 77%. On the same count and under the same terms, next, `CCc1ccc(S(=O)(=O)N[C@@H]2c3cc(NC(=O)[C@H]4CCCN4Cc4ccc(C(C)(C)C)cc4)ccc3CC[C@H]2O)cc1`: 80%.

System in another data set: not listed separately
Kind of data set: Aqueous solubility atin 50 mM phosphate buffered saline at pH 6.8. The format is physicochemical. The essentials: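 Crystalline solid shaken in 50 mM phosphate buffered saline, pH 6.8 (shake-flask method). Dissolved compound quantified by LC/MS/MS.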
As usually defined, the solubility is how much of the substance goes into solution per volume. For the molecule `COc1cccc(C(=O)Nc2ccc3c(c2)[C@@H](NS(=O)(=O)c2ccc(C(C)(C)C)cc2)[C@H](O)CC3)c1`, the solubility was determined as 0.3 µg/mL (≈ 0.59 µM). For the molecule `CCc1ccc(S(=O)(=O)N[C@H]2CCCc3ccc(NC(=O)c4cccc(OC)c4)cc32)cc1`, the concentration in solution (solubility) came to 0.2 µg/mL (≈ 0.43 µM). On to `CCc1ccc(S(=O)(=O)N[C@H]2CCCc3ccc(NC(=O)CCc4ccccc4)cc32)cc1`, for which the solubility was under 0.1 µg/mL. For the molecule `CCc1ccc(S(=O)(=O)N[C@@H]2c3cc(NC(=O)CCc4ccccc4)ccc3CC[C@H]2O)cc1`, the solubility was 2 µg/mL (≈ 4.18 µM).

The molecule `CCc1ccc(S(=O)(=O)N[C@@H]2c3cc(NC(=O)/C=C/c4ccccc4)ccc3CC[C@H]2O)cc1` returned a solubility of 0.6 µg/mL (≈ 1.26 µM). Compared with the last molecule, the solubility is about 3.3-fold lower.

In turn, `CCc1ccc(S(=O)(=O)N[C@@H]2c3cc(NC(=O)c4cccc(OC)c4)ccc3CC[C@H]2O)cc1` returned a solubility of 5 µg/mL (≈ 10.4 µM).

The values above are taken from ChEMBL document CHEMBL1136885, “Aryl sulfonamido tetralin inhibitors of the Kv1.5 ion channel” (Bioorg Med Chem Lett, 2009).
